PMC3556274 (Bioconjugate chemistry, 2012)
Non-standard residues stand in square brackets, D forms with d. Residues, ends and D or L forms follow the SMILES beside them. *: point of attachment. DTPA = O=C(O)CN(CCN(CC(=O)O)CC(=O)O)CCN(CC(=O)O)CC(=O)*; Orn = NCCC[C@H](N)C(=O)O; 2Furoyl = O=C(c1ccco1)*

Tests used:
PAR2 [1] = target: T1, PAR2 (Homo sapiens, UniProt P55085); format: binding; details: 16HBE14o- cells, against 300 nM 2-f-LIGRLO-dtpa
T1 sequence (P55085 26-397): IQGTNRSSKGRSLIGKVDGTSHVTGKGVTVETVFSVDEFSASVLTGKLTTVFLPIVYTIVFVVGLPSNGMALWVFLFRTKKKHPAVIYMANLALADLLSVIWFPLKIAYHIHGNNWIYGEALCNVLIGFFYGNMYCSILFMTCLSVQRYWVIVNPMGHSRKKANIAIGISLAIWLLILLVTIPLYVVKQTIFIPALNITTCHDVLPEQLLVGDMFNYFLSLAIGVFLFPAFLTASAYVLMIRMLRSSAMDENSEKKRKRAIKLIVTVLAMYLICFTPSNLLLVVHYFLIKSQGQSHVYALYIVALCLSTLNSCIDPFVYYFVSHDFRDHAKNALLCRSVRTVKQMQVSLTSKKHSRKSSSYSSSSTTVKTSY
Procedure, shortened: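 Live 16HBE14o- cells grown to confluence (37°C, 5% CO2) on BSA/collagen I/fibronectin-coated 96-well plates. Cells were blocked 75 min in 2% BSA in HEPES-buffered HBSS pH 7.4, then given 45 min at 25°C with 300 nM Eu-DTPA-labelled PAR2 agonist plus competitor at 1 nM–600 µM. Three EDTA/Tween/BSA washes followed, then DELFIA enhancement for 40–45 min. Eu TRF read at ex 340/em 615 nm with 400 µs delay. Apparent IC50 from n ≥ 3 per concentration in ≥2 independent plates.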

PAR2 [2] = target: T1, PAR2; test: xCELLigence Real Time Cell Analyzer; format: cell-based; details: 16HBE14o- cells
PAR2 [3] = target: T1, PAR2; test: Ca2+ signaling by digital imaging microscopy in 16HBE14o- cells; format: cell-based; details: 5 µM
Procedure, shortened: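 Human bronchial epithelial 16HBE14o- cells (high PAR2 expression) imaged by digital microscopy for [Ca2+]i changes in individual cells over a 3 min run after agonist addition. Concentration response 0.5–25 µM. Read-out: time course of [Ca2+]i rise and percentage of cells in the field responding within 3 min. Each concentration had 3–9 experiments.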

PAR2 [4] = target: T1, PAR2; test: MAPK signaling, immunoblot of pERK/tERK; format: cell-based; details: 16HBE14o- cells, 5 min exposure, concentration response 1-10 µM
Procedure, shortened: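 16HBE14o- cells exposed 5 min to test compound at 1–10 µM. ERK1/2 phosphorylation measured by immunoblot as pERK relative to total ERK. Values were compared with matching HBSS control.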

[5] = test system: control vector-transfected (kNRK) rat kidney cells; test: Ca2+ signaling in control vector-transfected kNRK cells; format: cell-based
Procedure, shortened: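 Kirsten virus-transformed normal rat kidney cells (low PAR2 expression) transfected with control vector were run alongside PAR2-transfected kNRK cells. [Ca2+]i was imaged by digital microscopy as for the bronchial epithelial cells, scoring the percentage of cells responding within the 3 min run. Comparison was to matched control, n ≥ 4.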

Compound | competition for PAR2 binding (in words) (PAR2 [1]) | concentration that stimulated a maximum Cell Index (PAR2 [2]; RTCA) [µM] | agonist properties in the RTCA physiological response assay (PAR2 [2]; acute (10 min) and long-term (4 h) time points) | time to initial increase in [Ca2+]i (PAR2 [3]) [s] | concentration inducing a significant increase in pERK/tERK compared with control (PAR2 [4]) [µM] | concentration of peak (maximum) pERK/tERK activation (PAR2 [4]) [µM] | percentage of cells with Ca2+ signaling ([5]; 2.5 µM) | percentage of cells with Ca2+ signaling ([5]; 5 µM)
3-indoleacetyl-LIGRL-NH2 [3-ia-LIGRL] | displayed limited binding | – | – | – | – | – | – | –
CC[C@H](C)[C@H](NC(=O)[C@H](CC(C)C)NC(=O)c1ccco1)C(=O)NCC(=O)N[C@@H](CCCNC(=N)N)C(=O)N[C@@H](CC(C)C)C(=O)N[C@@H](CCCNC(=O)CN(CCN(CCN(CC(=O)O)CC(=O)O)CC(=O)O)CC(=O)O)C(N)=O [2-f-LIGRLO-dtpa, 2-furoyl-LIGRLO-(diethylenetriaminepentaacetic acid)-NH2] (2Furoyl-LIGRL[Orn](DTPA)-NH2) | – | 2.5 | full agonist properties | ≤ 30 | 2.5 | 10 | 0.42% ± 0.42 | 2.98% ± 0.09
